Reference: ChEMBL document CHEMBL1132188, “Probes for narcotic receptor mediated phenomena. 26. Synthesis and biological evaluation of diarylmethylpiperazines and diarylmethylpiperidines as novel, nonpeptidic delta opioid receptor ligands” (J Med Chem, 1999)
pIC50, pKi: −log10 of the molar value.

Key:
[1] = biological target: T1, Delta-type opioid receptor (Rattus norvegicus, UniProt P33533); test: In vitro binding affinity to Opioid receptor delta 1 in rat brain membranes by [3H]DADLE (Tyr-D-Ala-Gly-Phe-D-Leu) displacement.; type: cell membranes
T1 sequence (P33533 whole entry): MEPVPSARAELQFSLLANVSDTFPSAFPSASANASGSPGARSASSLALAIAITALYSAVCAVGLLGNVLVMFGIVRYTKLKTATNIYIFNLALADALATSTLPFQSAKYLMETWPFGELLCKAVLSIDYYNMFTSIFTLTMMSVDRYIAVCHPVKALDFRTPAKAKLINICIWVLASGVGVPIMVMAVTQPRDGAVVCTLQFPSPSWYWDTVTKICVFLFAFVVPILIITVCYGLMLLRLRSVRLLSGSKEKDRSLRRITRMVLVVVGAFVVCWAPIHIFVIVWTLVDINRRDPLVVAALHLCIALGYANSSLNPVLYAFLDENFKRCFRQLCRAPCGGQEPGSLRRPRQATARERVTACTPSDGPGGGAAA
How it was run: (§1)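 [3H]DADLE (2 nM) was bound to daily-prepared rat brain membranes for 2 h at 25 °C in 50 mM Tris-HCl pH 7.4 with 100 mM choline chloride, 3 mM MnCl2, DAMGO to block mu sites, and protease inhibitor cocktail. Nonspecific binding was defined with 20 µM levallorphan. Ten drug concentrations were run twice. Ki from IC50 by Cheng–Prusoff.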

[2] = biological target: T2, Mu-type opioid receptor (Rattus norvegicus, UniProt P33535); test: In vitro radioligand binding assay, for inhibition of [3H]-DAMGO (Tyr-D-Ala-Gly-(Me)-Phe-Gly-ol) binding to Opioid receptor mu 1 in rat brain membranes at highest concentration of 6600 nM tested; type: cell membranes
T2 sequence (P33535 whole entry): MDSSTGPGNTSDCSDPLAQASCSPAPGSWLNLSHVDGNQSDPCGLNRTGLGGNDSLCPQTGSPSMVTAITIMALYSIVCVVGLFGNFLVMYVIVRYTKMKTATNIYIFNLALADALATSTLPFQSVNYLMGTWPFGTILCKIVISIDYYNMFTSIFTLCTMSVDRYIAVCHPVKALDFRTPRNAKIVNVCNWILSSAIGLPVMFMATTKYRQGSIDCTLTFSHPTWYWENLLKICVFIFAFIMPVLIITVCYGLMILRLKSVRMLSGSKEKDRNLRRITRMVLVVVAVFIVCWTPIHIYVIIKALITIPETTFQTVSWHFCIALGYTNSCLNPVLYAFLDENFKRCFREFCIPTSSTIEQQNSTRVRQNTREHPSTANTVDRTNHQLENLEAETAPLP
How it was run: (§2)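 Rat brain membranes prepared daily: homogenised in ice-cold 10 mM Tris-HCl pH 7.0, centrifuged twice at 30000g for 10 min, resuspended in 50 mM Tris-HCl pH 7.4. Incubation 2 h at 25 °C in 50 mM Tris-HCl pH 7.4 with protease inhibitor cocktail. Nonspecific binding was defined with 20 µM levallorphan. Ten drug concentrations were run twice. Ki = IC50/(1+[L]/Kd).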

[3] = Ki ratio of mu to delta receptor
[4] = biological target: T1, Delta-type opioid receptor; test: In vitro radioligand binding assay, for inhibition of [3H]DADLE (Tyr-D-Ala-Gly-Phe-D-Leu) binding to Opioid receptor delta 1, in rat brain membranes at highest concentration of 1700 nM tested; type: cell membranes; how it was run: as §1
[5] = biological target: T3, Kappa-type opioid receptor (Cavia porcellus, UniProt P41144); test: In vitro radioligand binding assay, for inhibition of [3H]U-69593 binding to Opioid receptor kappa 1, in guinea pig brain membranes, at highest concentration of 7000 nM tested; type: cell membranes
T3 sequence (P41144 whole entry): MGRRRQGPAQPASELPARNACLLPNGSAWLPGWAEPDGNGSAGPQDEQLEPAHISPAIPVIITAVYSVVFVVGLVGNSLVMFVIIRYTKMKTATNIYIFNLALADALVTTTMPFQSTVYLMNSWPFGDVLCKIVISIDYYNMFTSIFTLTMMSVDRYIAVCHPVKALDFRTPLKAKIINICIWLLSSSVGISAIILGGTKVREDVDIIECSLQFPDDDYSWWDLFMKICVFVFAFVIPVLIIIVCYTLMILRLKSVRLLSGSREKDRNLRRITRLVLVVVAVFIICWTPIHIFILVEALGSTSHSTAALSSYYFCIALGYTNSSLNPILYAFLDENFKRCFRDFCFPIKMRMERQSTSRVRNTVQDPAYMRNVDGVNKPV
How it was run: (§3)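 Guinea pig brain membranes were homogenised in ice-cold 10 mM Tris-HCl pH 7.0, centrifuged twice at 30000g, and resuspended in 50 mM Tris-HCl pH 7.4. [3H]U69,593 (2 nM) was incubated 2 h at 25 °C with protease inhibitor cocktail and 1 µg/mL captopril. Nonspecific binding was defined with 1 µM U69,593. Ten drug concentrations were run twice. Ki = IC50/(1+[L]/Kd).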

[6] = biological target: T2, Mu-type opioid receptor; test: In vitro radioligand binding assay, for inhibition of [3H]DAMGO (Tyr-D-Ala-Gly-(Me)-Phe-Gly-ol) binding to Opioid receptor mu 1 in rat brain membranes at highest concentration of 6800 nM tested; type: cell membranes; how it was run: as §2
[7] = biological target: Delta-type opioid receptor (Mus musculus, UniProt P32300); test: Agonist activity using electrically induced smooth muscle contraction of mouse vas deferens.; type: functional
Sequence of Delta-type opioid receptor (Mus musculus, UniProt P32300) (P32300 whole entry): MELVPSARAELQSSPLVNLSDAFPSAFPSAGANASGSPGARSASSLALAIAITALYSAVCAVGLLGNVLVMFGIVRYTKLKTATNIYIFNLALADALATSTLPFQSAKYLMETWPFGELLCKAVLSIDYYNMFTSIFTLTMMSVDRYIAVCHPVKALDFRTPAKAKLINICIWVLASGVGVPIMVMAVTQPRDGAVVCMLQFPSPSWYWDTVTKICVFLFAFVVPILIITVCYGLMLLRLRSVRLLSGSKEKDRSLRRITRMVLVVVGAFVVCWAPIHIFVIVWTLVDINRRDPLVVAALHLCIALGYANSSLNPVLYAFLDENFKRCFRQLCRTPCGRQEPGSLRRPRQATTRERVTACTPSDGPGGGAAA

[8] = biological target: Mu-type opioid receptor (Cavia porcellus, UniProt P97266); test: Agonist activity using strips of guinea pig ileum longitudinal muscle myenteric plexus.; type: functional, tissue-based
Sequence of Mu-type opioid receptor (Cavia porcellus, UniProt P97266) (P97266 whole entry): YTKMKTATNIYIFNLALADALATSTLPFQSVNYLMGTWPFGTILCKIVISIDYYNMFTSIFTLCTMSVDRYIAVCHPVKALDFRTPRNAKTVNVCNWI
How it was run: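 Longitudinal muscle–myenteric plexus strips from male Hartley guinea pigs (250–500 g) at 1 g tension in Krebs bicarbonate, 37 °C, 95% O2/5% CO2. Transmural stimulation at 0.1 Hz, 0.4 ms pulses, supramaximal voltage. Cumulative agonist doses; % inhibition of contraction height. IC50 by nonlinear least squares.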

[9] = IC50 ratio of mu to delta receptor
[10] = biological target: T3, Kappa-type opioid receptor; test: In vitro radioligand binding assay, for inhibition of [3H]U-69593 binding to Opioid receptor kappa 1, in guinea pig brain membranes, at highest concentration of 8000 nM tested; type: cell membranes; how it was run: as §3
[11] = biological target: T2, Mu-type opioid receptor; test: In vitro radioligand binding assay, for inhibition of [3H]DAMGO (Tyr-D-Ala-Gly-(Me)-Phe-Gly-ol) binding to Opioid receptor mu 1 in rat brain membranes at highest concentration of 6300 nM tested; type: cell membranes; how it was run: as §2
[12] = biological target: T3, Kappa-type opioid receptor; test: In vitro radioligand binding assay, for inhibition of [3H]U-69593 binding to Opioid receptor kappa 1, in guinea pig brain membranes.; type: cell membranes; how it was run: as §3
[13] = biological target: T2, Mu-type opioid receptor; test: In vitro radioligand binding assay, for inhibition of [3H]DAMGO (Tyr-D-Ala-Gly-(Me)-Phe-Gly-ol) binding to Opioid receptor mu 1 in rat brain membranes.; type: cell membranes; how it was run: as §2
[14] = biological target: T2, Mu-type opioid receptor; test: In vitro radioligand binding assay, for inhibition of [3H]DAMGO (Tyr-D-Ala-Gly-(Me)-Phe-Gly-ol) binding to Opioid receptor mu 1 in rat brain membranes at highest concentration of 5600 nM tested; type: cell membranes; how it was run: as §2

Row | Structure (SMILES) | pKi [1] | Ki ratio [3] | pKi [6] | pKi [10] | further results
1 | C=CCN1CCN(C(c2ccccc2)c2ccc(C(=O)N(CC)CC)cc2)CC1 (stereo not drawn) | 7.98 | > 600 |  |  | pKi [2]: 5.00
2 | CCN(CC)C(=O)c1ccc(C(c2ccccc2)N2CCOCC2)cc1 (stereo not drawn) |  | > 4 | 5.00 |  | pKi [4]: 5.52; pKi [5]: 5.00
3 | CCN(CC)C(=O)c1ccc(C(c2ccccc2)N2CCN(Cc3ccccc3)CC2)cc1 (stereo not drawn) | 8.83 | > 4500 | 5.00 |  | pIC50 [7]: 7.59; pKi [5]: 5.70; pIC50 [8]: 5.01; Ratio [9]: 382
4 | CCN(CC)C(=O)c1ccc(C(c2ccccc2)N2CCCCC2)cc1 (stereo not drawn) |  | > 4 | 5.00 |  | pKi [4]: 5.52; pKi [5]: 5.00
5 | CCCN1CCN(C(c2ccccc2)c2ccc(C(=O)N(CC)CC)cc2)CC1 (stereo not drawn) | 7.35 | > 150 | 5.00 |  | pKi [5]: 5.00
6 | C=CCN1CCC(C(c2ccc(C(=O)N(CC)CC)cc2)c2cccc(OC)c2)CC1 (stereo not drawn) | 7.57 | > 200 |  | 5.00 | pKi [11]: 5.00
7 | CCN(CC)C(=O)c1ccc(C(=C2CCNCC2)c2cccc(OC)c2)cc1 | 8.30 | > 1200 |  | 5.00 | pIC50 [7]: 6.90; pIC50 [8]: 4.56; pKi [11]: 5.00; Ratio [9]: 220
8 | CCN(CC)C(=O)c1ccc(C(c2cccc(OC)c2)N(C)CCN(C)C)cc1 (stereo not drawn) | 6.61 | > 20 | 5.00 | 5.00 | 
9 | CCN(CC)C(=O)c1ccc(C(NCCN(C)C)c2cccc(OC)c2)cc1 (stereo not drawn) | 6.21 | > 10 | 5.00 | 5.00 | 
10 | C=CCN1CCN(C(c2ccc(C(=O)N(CC)CC)cc2)c2cccc(OC)c2)CC1 (stereo not drawn) | 7.57 | > 230 |  |  | pIC50 [7]: 7.48; pKi [12]: 5.00; pIC50 [8]: 4.69; pKi [13]: 5.00; Ratio [9]: 610
11 | CCN(CC)C(=O)c1ccc(C(c2ccccc2)N2CCN(C)CC2)cc1 (stereo not drawn) | 7.36 | > 130 |  |  | pKi [5]: 5.00; pKi [14]: 5.00
12 | C=CCN1C[C@H](C)N([C@@H](c2ccccc2)c2ccc(C(=O)N(CC)CC)cc2)C[C@H]1C | 9.30 | > 3600 |  |  | pKi [12]: 5.52; pKi [13]: 5.52; Ratio [9]: 813
13 | CCN(CC)C(=O)c1ccc(C(c2ccccc2)N2CCNCC2)cc1 (stereo not drawn) | 8.31 | > 1400 | 5.00 |  | 
14 | C=CCN1C[C@H](C)N([C@H](c2ccc(C(=O)N(CC)CC)cc2)c2cccc(OC)c2)C[C@H]1C [SNC-80] |  |  |  |  | pKi [12]: 4.93; pKi [13]: 5.40
15 | CCN(CC)C(=O)c1ccc(C(c2cccc(OC)c2)C2CCN(C)CC2)cc1 (stereo not drawn) | 6.48 | > 15 |  | 5.00 | pKi [11]: 5.00
16 | CCN(CC)C(=O)c1ccc(C(c2cccc(OC)c2)C2CCNCC2)cc1 (stereo not drawn) | 7.70 | > 300 |  | 5.00 | pKi [11]: 5.00
17 | CCN(CC)C(=O)c1ccc(C(OCCN(C)C)c2cccc(OC)c2)cc1 (stereo not drawn) | 6.59 | > 20 | 5.00 | 5.00 | 
18 | CCN(CC)C(=O)c1ccc(C(=C2CCN(Cc3ccccc3)CC2)c2cccc(OC)c2)cc1 | 7.92 | > 500 |  |  | pKi [12]: 5.12; pKi [11]: 5.00
